Screen size: about 2,300 compounds; about 25 (1%) were called active. The sample holds actives, similar compounds and a random draw of the others, so the mix is not that of the screen.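 The calls were made as follows: active = mean inhibition over three replicate wells above the hit threshold derived in the earlier primary screen (cut at about 45% in these data); inactive = the rest.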
These molecules were tested on Hepatitis C virus core protein (core106 dimerization) (assay: inhibitors of HCV core protein dimerization, confirmation, biochemical, TR-FRET, triplicate (AID 2152;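 also: 0% = DMSO wells and 100% = unlabelled core106 competitor control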)). Settings: TR-FRET GST-/Flag-core106 dimerization, HTRF; at 5 µM; stronger effect = higher value.
Method in brief: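 Test system – GST- and Flag-tagged HCV core106 peptides, dimerization via antibody TR-FRET · Amount – 17 nM Flag- plus 13.5 nM GST-core106 · Schedule – 4 h incubation, 22.5 °C · Compound dosing – one 5 µM dose, 0.5% DMSO · Detection – TR-FRET, 340 nm excitation, 671/617 nm emission · Reagent – Eu(K)-anti-GST plus XL665-anti-FLAG antibodies · Read-out basis – percent inhibition from emission ratio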

inhibition, inactive:
CC(C)[C@H](NS(=O)(=O)c1ccccc1)C(=O)OCC(=O)N1N=C(c2ccc(Cl)cc2)CC1c1ccco1 (some centres undefined) -2.37%
COc1ccc2c(c1[N+](=O)[O-])CCC/C2=N/OC(=O)c1ccccc1SC -1.21%
Cc1nc2nc(SCC(=O)NCCCN3CCCCCC3)nn2c(C)c1Cc1ccccc1 13.3%
N#Cc1ccc(C23CC4(C2)[C@H](CN(P(=O)(c2ccccc2)c2ccccc2)[C@@H]4c2ccccc2)C3c2ccc(Cl)nc2)cc1 (some centres undefined) 8.04%
COC(=O)c1ccc(Oc2coc3cc(OCc4cnn(-c5ccccc5)c4)ccc3c2=O)cc1 -4.6%
C=CCn1c(C)cc(C2=NNC(=Nc3ccc(C)cc3)SC2)c1C -4.54%
O=C(/C=C/c1ccc2ccccc2n1)N1CCN(c2ccccc2)CC1 -3.48%
C/C=C\C=C/C(=O)Nc1cccc(C2=NOC3(C2)C[C@@H](C(N)=O)N(C(=O)/C=C/CC)C3)c1 (some centres undefined) 5.44%
Cc1cc(C(=O)OCC(=O)c2cccc([N+](=O)[O-])c2)c2cccc(C)c2n1 13.6%
Cc1ccc(Cn2c(SCC(=O)Nc3cc(C)on3)nc3ccccc3c2=O)cc1 9.61%
O=C1c2ccccc2C(Nc2ccc3c(c2)OCO3)N1Cc1ccc2c(c1)OCO2 (centres undefined) -1.13%
CC(=O)Oc1ccc(C(=O)[C@H]2[C@H]3C(=O)N(c4ccccc4)C(=O)[C@H]3[C@@H]3C=CC=NN32)cc1 -1.31%
CCOC(=O)C1=C(c2ccccc2)NC(=S)NC1c1cc([N+](=O)[O-])ccc1OC (centres undefined) -1.99%
COc1ccc(C(=O)[C@H]2[C@H]3C(=O)N(c4ccc(C)cc4)C(=O)[C@H]3C3C=CC=NN32)cc1 (some centres undefined) 2.52%
CC(=O)NS(=O)(=O)c1ccc(NC(=O)c2cc(-c3ccc(C)c(C)c3)nc3ccccc23)cc1 5.8%
O=C(COc1ccc([N+](=O)[O-])cc1)Nc1nnc(-c2cccnc2)s1 16.4%
O=C(COC(=O)/C=C/c1ccc(Br)o1)Nc1ccc2[nH]c(=O)[nH]c2c1 24.5%
O=C(Cn1cnc2sc(-c3ccccc3)cc2c1=O)NCc1ccco1 3.55%
COc1cccc2c1NC(C(=O)O)C1CC=CC21 (centres undefined) 8.1%
O=c1ccc2c(-c3ccccc3)c3ccc(O)cc3oc-2c1 -13.9%
COc1ccc(OC)c(-c2csc(NC(=O)CSc3ccc([N+](=O)[O-])cc3)n2)c1 -0.57%
O=C(NC(=S)Nc1ccc(-c2ccc(CO)o2)cc1)c1cccs1 -8.29%
Cc1ccc2[nH]c(=O)c(CN(Cc3ccc4c(c3)OCO4)Cc3nnnn3Cc3ccco3)cc2c1 -2.73%
Cc1cccc(N(C)S(=O)(=O)c2ccc3c(c2)C(C)(C)C(=O)N3C)c1 4.84%
CCCN(CCC)C(=O)CC(c1ccc(F)cc1)c1ccco1 (centres undefined) -2.6%
COc1cccc(NC(=O)c2cc(-c3ccc(C)o3)nc3ccccc23)c1 -3.59%
O=c1nc2s/c(=C\c3ccco3)c(=O)n2nc1Cc1ccc(F)cc1 14.3%
COc1ccc(CC(=O)Nc2ccc(-c3nnc(-c4ccccc4)o3)cc2)cc1 11.4%
COc1ccc(C(=O)N/N=C(\C)c2ccc3c(c2)C2C=CCC2C(c2ccccc2)N3)cc1 (centres undefined) 1.09%
COc1cccc(/C=N/NC(=O)c2nc(-c3ccccc3)cc(-c3ccccc3)n2)c1 6.79%
O=c1c2c3nc4ccccc4nc3n(/N=C/c3ccco3)c2ncn1CCC1=CCCCC1 2.56%
CC(=O)Nc1ccc(NC(=O)c2ccc(COc3ccccc3)cc2)cc1 -12.8%
O=C1CCCC2=C1C(c1cn(-c3ccccc3)nc1-c1cccs1)c1c([nH]c(=O)[nH]c1=O)N2 (centres undefined) 0.06%
CCOC(=O)c1ccc(NC(=O)COc2ccc(-n3cnnn3)cc2)cc1 3.21%
Cc1cccc(N2CC(C(=O)Nc3nnc(SCc4ccccn4)s3)CC2=O)c1 (centres undefined) 21.3%
O=C(Nc1ccc(Cl)c([N+](=O)[O-])c1)c1cnccn1 6.55%
COC/C=C/C1=CC2=CC(=O)C(C)(OC(=O)c3cnc4ccccc4n3)C(=O)C2=CN1Cc1ccc(OC)cc1 (centres undefined) 2.72%
CC1Cc2ccccc2N1Cc1cc(=O)n2ccsc2n1 (centres undefined) 3.14%
COc1ccccc1NS(=O)(=O)c1cc(NC(=O)Nc2ccc(Cl)cc2Cl)ccc1N1CCCCC1 -5.21%
COc1cc(-c2cc(C(=O)OCC(=O)Nc3ccc4c(c3)OCO4)c3ccccc3n2)cc(OC)c1OC 4.02%
Cc1cccc(N2CC(C(=O)Nc3nnc(SCC(=O)N4CCOCC4)s3)CC2=O)c1 (centres undefined) 11.4%
COc1cccc2cc(/C(C)=N/Nc3nc(-c4cc(C)ccc4C)cs3)c(=O)oc12 16.7%
O=C(COC(=O)c1cccc(S(=O)(=O)N2CCc3ccccc3C2)c1)NCc1ccco1 2.63%
CC(C)(C)c1nnc2sc(SC/C(O)=C(\C#N)c3nc4ccccc4[nH]3)nn2c1=O 0.37%
Cc1ccc(-c2csc(N3N=C(c4ccccc4)/C(=C\c4ccc(N(C)C)cc4)C3=O)n2)cc1 1.99%
COc1cc(OC)c(NC(=O)CN(C)S(=O)(=O)c2ccc(-c3ccc(=O)[nH]n3)s2)cc1Cl -0.24%
O=C(NNC(=O)c1cccc(-n2cccc2)c1)c1ccc(F)cc1 9.23%
O=C(Nc1nnc(-c2ccccc2Cl)o1)c1nc2ccccc2s1 -8.09%
Cc1csc(SCC(=O)Nc2sc3c(c2C#N)CCC3)n1 -4.85%

inhibition, active:
CC1(O)C(=O)C=C2C=C(c3ccc(C#N)cc3)OC=C2C1=O (centres undefined) 55%
COc1ccc(CC(=O)Nc2ccc(-c3nnc(-c4ccccc4)o3)cc2)cc1OC 56.3%
CCCCn1c(SCC(=O)Nc2cc(C)on2)nc2ccccc2c1=O 54.9%
N#CC1=C(N)SC(N)=C(C#N)C1c1ccnc2ccccc12 46.8%
Cc1oc(-c2ccc(Cl)cc2)cc1-c1nn2c(-c3ccoc3C)nnc2s1 52.5%

— PubChem BioAssay AID2152 (The Scripps Research Institute Molecular Screening Center, 2009)
